Bioassay records (PubChem BioAssay)
Compounds with a hit are over-represented: about 3.9% of the library has one in this group of screens.
SR-BI uptake up = SR-BI HDL lipid transfer activation. 320,000 tested, 0.096% active. AID 504775. CHO ldlA[mSR-BI] cells, DiI-HDL uptake fluorescence, 3 h; 100 = double the neutral-control signal. activation, % at 12.5 µM;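 active = mean replicate activation of at least 60% and every replicate at or above 60%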;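 note: 0% = median plate neutral-control signal and 100% = twice that signal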
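System: CHO ldlA[mSR-BI] cells / Medium: HEPES-buffered (25 mM, pH 7.4) F12 plus 0.5% BSA / Probe or stimulus: labelled HDL, 10 µg/mL / Doses: single compound concentration, delivered by pin transfer / Schedule: 3 h, 37 °C / Measured by: DiI fluorescence, bottom read / Measure: cell-associated DiI fluorescence as measure of HDL uptake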
FXN GAA850 act = increases GAA850 frataxin promoter reporter activity; HEK293 lucGAA850 FXN promoter luciferase reporter, 24 h; percent of 10 µM SAHA response; activation, % at 6 µM; AID 540364; 360,000 tested, 0.56% active;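 active = activation above the average of all compounds screened plus 3 SD, cutoff fixed separately per campaign, cut at about 7.5% in these data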;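 note: 0% = DMSO wells and 100% = 10 µM SAHA wells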
HIF activator = HIF pathway transcriptional activation. AID 1910. U2OS HRE-luciferase reporter, luminescence; normalized: DMSO 0%, desferrioxamine 100%. 300,000 tested, 0.32% active. activation, % at 7.5 µM (by protocol);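 active = mean activation of at least 10% of the iron chelator positive control signal, with at least half of replicates also reaching 10%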
ABCB6 inh 2 = inhibitors of human ABC transporter ABCB6. K562-ABCB6 porphyrin accumulation, flow cytometry, 1 h; active compounds read low. fluorescence ratio to DMSO, % at 10 µM. 360,000 tested, 0.19% active. AID 602162;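 active = fluorescence ratio to DMSO below 75%, the collection mean minus 3 SD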;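 note: signal is porphyrin accumulated inside mitochondria; 100% equals median channel fluorescence of DMSO control wells; lower ratio means ABCB6 inhibition with less porphyrin fluorescence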
AHR activator = activates the human aryl hydrocarbon receptor; P35869; AHR-responsive luciferase reporter cells, luminescence; activation, % at 5 µM; 320,000 tested, 2.5% active; in the data active = activation above about 47%;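 note: 0% = vehicle wells and 100% = reference agonist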
SR-BI HDL uptake = inhibitors of mouse SR-BI mediated HDL lipid uptake. Q61009. ldlA[mSR-BI] CHO cells, DiI-HDL uptake fluorescence, 3 h. inhibition, % at 12.5 µM. 320,000 tested, 0.96% active;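 active = mean replicate inhibition of at least 70% and a set share of replicates each scoring 70 or more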;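 note: 0% = median of neutral control wells and 100% = median of positive control wells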
Target sequence (Q61009 whole entry, looked up): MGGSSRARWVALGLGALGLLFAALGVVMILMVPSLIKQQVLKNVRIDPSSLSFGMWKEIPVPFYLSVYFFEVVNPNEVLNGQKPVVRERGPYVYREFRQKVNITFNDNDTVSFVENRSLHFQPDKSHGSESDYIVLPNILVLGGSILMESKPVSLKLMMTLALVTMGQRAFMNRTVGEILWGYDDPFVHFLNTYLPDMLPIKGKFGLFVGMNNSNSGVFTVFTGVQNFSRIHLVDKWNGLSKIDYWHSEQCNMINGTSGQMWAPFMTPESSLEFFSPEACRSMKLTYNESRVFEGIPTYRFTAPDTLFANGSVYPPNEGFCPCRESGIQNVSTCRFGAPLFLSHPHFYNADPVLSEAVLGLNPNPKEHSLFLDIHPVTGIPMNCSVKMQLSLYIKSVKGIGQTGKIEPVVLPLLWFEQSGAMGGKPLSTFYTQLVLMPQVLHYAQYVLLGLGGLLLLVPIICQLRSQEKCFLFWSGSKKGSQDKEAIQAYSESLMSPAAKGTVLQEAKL
An asterisk follows results filed as active; ? = inconclusive; . = not tested or not shown.

SMILES	SR-BI uptake up	FXN GAA850 act	HIF activator	ABCB6 inh 2	AHR activator	SR-BI HDL uptake
Cc1ccc(NC(=O)C2OCCc3ccccc32)cc1Cl (configuration not stated)	-25	2	0	104	2	25
NC(=S)NNC(=O)c1cccc(Br)c1	.	.	-1	.	3	.
C/C(CC(=O)NCc1ccccc1)=N\NC(N)=S	-48	4	0	98	8	48
Cc1cc(-c2nc3cccnc3s2)ccc1NS(=O)(=O)c1ccc2c(c1)OCCO2	8	0	1	99	48*	-8
C[C@]12C(=O)N(c3cccc(F)c3)C(=O)N1[C@H]1c3ccccc3OC[C@@H]1[C@H]2c1ccccc1	-14	-6	.	102	1	14
COc1ccc(OC)c(S(=O)(=O)NCc2ccccc2)c1	14	-3	-1	68*	0	-14
COc1ccc(C)cc1NC(=O)C(OC(=O)c1cc(C)oc1C)c1ccccc1 (configuration not stated)	-10	3	0	102	73*	10
COc1cc(N/C(N)=N/c2nc(C)cc(C)n2)c(OC)cc1Cl	-9	-2	0	98	54*	9
CCCC(=O)NC(c1ccc(N(C)C)cc1)c1c(O)ccc2ccccc12 (configuration not stated)	-66	-6	.	101	17	66
Cc1ccc(NC(=O)c2ccc3nc[nH]c3c2)nc1	-15	2	2	93	39	15
Cn1cc(CN2CCC(C(O)c3cccs3)CC2)c(-c2ccccc2F)n1 (configuration not stated)	.	1	0	103	1	.
O=C(NCCCn1ccnc1)c1cc(C(=O)C2CCCCC2)c[nH]1	11	3	-1	102	20	-11
CC1=CC(=C2C(=O)c3ccccc3C2=O)C=C(C)O1	-5	6	1	78	7	5
O=[N+]([O-])c1ccc(Cl)c(/C=N/N2CCN(c3ccccc3)CC2)c1	-30	3	0	100	58*	30
COc1ccc(/C=N/Nc2nnc(C)n2N)cc1OC	10	0	3	97	7	-10
CCC(=O)Nc1ccc2c(c1)nc1n2CCN(C2CCCCC2)C1	-9	0	1	95	1	9
Cc1ccccc1/C=C1\CCCc2ccccc2C1=O	-11	2	5	103	13	11
S=C(NC1CCCC1)N1CCN(c2ccccn2)CC1	-1	3	-8	95	57*	1
CCCC(=O)Nc1ccc(Cl)c(NC(=S)NC(=O)c2ccco2)c1	-60	-1	0	98	53*	60
Oc1[nH]c2ccccc2c1N=Nc1ccccc1F	9	7	4	88	54*	-9
Oc1ccccc1/C=N/NC(=S)NC1CC2CCC1C2 (configuration not stated)	-76	5	2	101	18	76*
Cc1ccc(N/N=C(\Cc2nc3ccccc3[nH]2)c2ccccc2)cc1	-58	4	.	104	34	58
CN(C(=O)CCc1nnc(Cc2ccc(-c3ccccc3)cc2)o1)C1CCOCC1	.	1	.	100	-2	.
S=c1[nH]nc(-c2cc(-c3ccccc3)n[nH]2)n1/N=C/C=C/c1ccccc1	-2	4	1	99	13	2
COc1ccc(C/C(C)=N\NC(=O)c2c[nH]c3ccccc23)cc1OC	1	5	1	94	53*	-1
SMILES	SR-BI uptake up	FXN GAA850 act	HIF activator	ABCB6 inh 2	AHR activator	SR-BI HDL uptake
CNc1nc(NCCOC23CC4CC(CC(C4)C2)C3)nc(OCC(F)(F)F)n1	-19	6	0	100	0	19
CC(=O)Nc1nc(-c2ccc(Cl)cc2)ns1	-28	2	3	111	84*	28
CCC1CN(C(=O)N2CCC(C(=O)NCCc3ccc(OC)cc3OC)CC2)c2ccccc2O1 (configuration not stated)	-78	-2	1	97	2	78*
Cc1c(C)n(CCc2ccccc2)c2ncnc(NCCCO)c12	6	3	5	93	51*	-6
COc1ccccc1NS(=O)(=O)c1cccc(C(=O)N/N=C(/C)c2ccc(-n3ccnc3)cc2)c1	?	0	.	98	.	-78
Cc1cc(NC(=O)c2cc(-c3ccncc3)nc3c(C)cccc23)no1	-71	-4	-1	98	16	71*
CC1Sc2ccc(S(=O)(=O)N3CCC(C(=O)NCCc4ccccc4)CC3)cc2NC1=O (configuration not stated)	15	-2	1	95	3	-15
O=C(Nc1ccc(CN2CCOCC2)cc1)c1ccc(-c2cccc([N+](=O)[O-])c2)o1	-72	-2	0	91	-1	72*
COc1cccc(N=Nc2ccc3ccccc3c2O)c1	-72	5	-17	169	78*	72*
O=C1C(Oc2ccccc2)C(c2ccc3c(c2)OCO3)N1CCc1ccc(F)cc1 (configuration not stated)	-3	-2	-1	98	71*	3
CNC(C)C#Cc1ccc2c(=O)c3cc(C)c(C)cc3oc2c1 (configuration not stated)	-41	6	6	107	10	41
O=C(Nc1cccc(F)c1)Nc1ccc2c(c1)OCO2	6	3	4	97	.	-6
NC(=O)CSc1nc2scc(-c3ccco3)c2c(=O)n1-c1ccccc1	.	-1	0	94	11	.
Cc1nc2cc(NS(=O)(=O)c3ccccc3F)ccc2s1	23	1	-1	98	7	-23
O=C(N/N=C/c1ccc[nH]1)c1cc(-c2ccc(Cl)cc2)nc2ccccc12	-93	-1	0	93	49*	93*
CCC(C)[C@H](NC(=O)N1CCN(c2cccc(C(F)(F)F)c2)CC1)C(=O)OC (some centres not stated)	-18	-1	0	100	-10	18
Cc1ccc(C(=O)Nc2ccc(S(=O)(=O)N3CCOCC3)cc2)cc1	-42	2	0	98	1	42
COc1ccc(C2/C=C\CN(C(=O)C3CC3)[C@H](Cc3ccccc3)C(=O)N2Cc2ccc(F)cc2)cc1 (some centres not stated)	-21	0	0	99	2	21
Clc1ccc2c(N/N=C/c3ccccc3Br)ccnc2c1	-24	-1	.	94	-1	24
Cc1cc(NS(=O)(=O)c2ccc(NC(=O)CCCC(=O)O)cc2)nc(C)n1	-15	0	1	100	1	15
O=C(CSc1nnc(-c2ccc(F)cc2)c2ccccc12)NCC1CCCO1 (configuration not stated)	-59	8.8*	-1	100	-2	59
COc1cc(CCC(=O)Nc2cc(C)cc(C)c2)cc(OC)c1OC	-83	1	0	100	0	83*
CC(Oc1cccc2cccnc12)C(=O)N/N=C/c1ccccc1 (configuration not stated)	-5	1	0	104	18	5
Cn1c(-c2ccsc2)c(-c2cccs2)c2cc(-c3ccc4cc[nH]c4c3)ccc21	-77	0	.	97	66*	77*
